Laboratory results from article PMC7106177 (International Immunopharmacology, 2004).
Converted amounts (≈) assume the structure as drawn.

What was measured:
Type in all cases: cell-based, human
[1] = tested on: IL-8 production in HFL-1 cells; experiment: IL-8 production by TNF-α-stimulated HFL-1 cells; conditions: for IL-8 production reduced to (% of stimulated control): 1000 μg/ml, P<0.001; for IL-8 production reduced to (% of stimulated control) / concentration at which significant inhibition of IL-8 production was observed: TNF-α 24 h; for concentration at which significant inhibition of IL-8 production was observed: P<0.01
Outline: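 HFL-1 fetal lung fibroblasts are grown in Ham's F-12 with 15% heat-inactivated FBS on collagen, then seeded at 5×10^4 cells/well and adhered overnight. Test compound is added in 1% FBS medium, with vehicle controls, followed by TNF-α 10 ng/ml for 24 h at 37 °C. Supernatant IL-8 is measured by sandwich ELISA, at least in duplicate. Data are mean±S.D. of three experiments, analysed by Student's t-test, with IC50 calculated from the ELISA data.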

[2] = tested on: eotaxin 1 production in HFL-1 cells; experiment: eotaxin 1 production by TNF-α plus IL-4-stimulated HFL-1 cells; conditions: HFL-1, TNF-α/IL-4 stimuli for 48 h; calculated from ELISA data
Outline: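 Collagen-plated HFL-1 cells are seeded at 5×10^4/well and adhered overnight. Test compound in 1% FBS medium, or vehicle, is added, and the cells are then stimulated with TNF-α 10 ng/ml plus IL-4 20 U/ml for 48 h at 37 °C. Eotaxin 1 in the supernatant is quantified by sandwich ELISA, with samples at least in duplicate. Values are mean±S.D. of three independent experiments, compared by t-test, and IC50 is derived from the ELISA data.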

[3] = tested on: HFL-1 cells; experiment: cytotoxicity by LDH assay; conditions: calculated from LDH assay data; for CC30 (cytotoxicity), IL-8 condition: HFL-1, TNF-α stimuli for 24 h; for CC30 (cytotoxicity), eotaxin 1 condition: HFL-1, TNF-α/IL-4 stimuli for 48 h
Outline: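 LDH leakage is measured in supernatants from the same HFL-1 cultures under both stimulation conditions: TNF-α 10 ng/ml for 24 h, or TNF-α plus IL-4 20 U/ml for 48 h. Test compound is in 1% FBS medium, and final EtOH or DMSO is mostly below 0.1%. LDH is read with a commercial LDH cytotoxicity kit.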

[4] = tested on: IL-8 mRNA in HFL-1 cells; experiment: RT-PCR analysis of IL-8 mRNA expression; conditions: TNF-α-stimulated HFL-1
[5] = tested on: eotaxin 1 mRNA in HFL-1 cells; experiment: RT-PCR analysis of eotaxin 1 mRNA expression; conditions: TNF-α plus IL-4-stimulated HFL-1

Eotaxin 1 IC50 [2] [µg/mL] | IL-8 IC50 ([1]; HFL-1, TNF-α stimuli for 24 h, calculated from ELISA data) [µg/mL] | Structure (SMILES) | IL-8 production reduced to (% of stimulated control) [1] [%] | concentration at which significant inhibition of IL-8 production was observed [1] | CC30 (cytotoxicity), IL-8 condition [3] [µg/mL] | CC30 (cytotoxicity), eotaxin 1 condition [3] [µg/mL] | effect on IL-8 mRNA expression [4] | effect on eotaxin 1 mRNA expression [5] | doses needed to inhibit IL-8 and eotaxin 1 production ([1]; IL-8 and eotaxin 1 production, HFL-1) [mg/mL]
25 | – | CC1(C)[C@@H](O[C@H]2O[C@H](C(=O)O)[C@@H](O)[C@H](O)[C@H]2O[C@@H]2O[C@H](C(=O)O)[C@@H](O)[C@H](O)[C@H]2O)CC[C@]2(C)[C@H]3C(=O)C=C4[C@@H]5C[C@@](C)(C(=O)O)CC[C@]5(C)CC[C@@]4(C)[C@]3(C)CC[C@@H]12 [18α-GL, glycyrrhizin] | 25 | more than 300 μg/ml | 330 (≈ 401 µM) | >1000 | did not indicate significant effect | – | –
>300 | 370 | CC1(C)[C@@H](O[C@H]2O[C@H](C(=O)O)[C@@H](O)[C@H](O)[C@H]2O[C@@H]2O[C@H](C(=O)O)[C@@H](O)[C@H](O)[C@H]2O)CC[C@]2(C)[C@H]3C(=O)C=C4[C@@H]5C[C@@](C)(C(=O)O)CC[C@]5(C)CC[C@@]4(C)[C@]3(C)CC[C@@H]12 [18β-GL, glycyrrhizin] | 25 | more than 300 μg/ml | >1000 | >1000 | – | did not inhibit it at the same doses | –
– | – | CC1(C)[C@@H](O[C@H]2O[C@H](C(=O)O)[C@@H](O)[C@H](O)[C@H]2O[C@@H]2O[C@H](C(=O)O)[C@@H](O)[C@H](O)[C@H]2O)CC[C@]2(C)[C@H]3C(=O)C=C4[C@@H]5C[C@@](C)(C(=O)O)CC[C@]5(C)CC[C@@]4(C)[C@]3(C)CC[C@@H]12 [GL, Glycyrrhizin] | – | – | – | – | – | – | ~1
